Results taken from ChEMBL document CHEMBL1158972, “New cytotoxic beta-carboline alkaloids from the marine bryozoan, Cribricellina cribraria” (J Nat Prod, 1991).
Values after ≈ are worked out from the molar mass of the structure shown. Active and inactive are the calls of the source. The calls are words filed in the database; no cut-off is given here.

Experiments:
[1] = tested on: Candida albicans; experiment: Antimicrobial activity against Candida albicans at 30 ug; assay type: functional; settings: read-out: IZ
[2] = tested on: Bacillus subtilis; experiment: Antimicrobial activity against Bacillus subtilis at 30 ug; assay type: functional; settings: read-out: IZ
[3] = tested on: Escherichia coli; experiment: Antimicrobial activity against Escherichia coli assessed per disk; assay type: functional
[4] = tested on: Pseudomonas aeruginosa; experiment: Antimicrobial activity against Pseudomonas aeruginosa assessed per disk; assay type: functional
[5] = tested on: Poliovirus 1; experiment: Antiviral activity against Polio virus 1 Pfizer vaccine in african green monkey BSC1 cells assessed as excess radius from disk edge at 20 ug/disk; assay type: functional, organism-based; settings: BSC-1
Outline: (§1)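 Disc assay on BSC cell monolayers (ATCC CCL 26) infected with the Pfizer vaccine strain of poliovirus, with the virus grown on BSC cells. Scored by the radius of the antiviral/cytotoxic zone beyond the disc edge: 2+ = 2-4 mm, 3+ = 4-6 mm, ww = zone over the whole well.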

[6] = tested on: Trichophyton mentagrophytes; experiment: Antimicrobial activity against Trichophyton mentagrophytes assessed per disk; assay type: functional
[7] = Cytotoxicity against african green monkey BSC1 cells at 20 ug/disk; assay type: cell-based; settings: chlorocebus aethiops, bsc-1
Outline: (§2)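 Cytotoxic zone around the disc on a BSC monolayer (ATCC CCL 26), scored as excess radius beyond the disc edge: 2+ = 2-4 mm, 3+ = 4-6 mm, ww = zone over the whole well.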

[8] = tested on: Amorphotheca resinae; experiment: Antimicrobial activity against Cladosporium resinae assessed per disk; assay type: functional
[9] = tested on: P388; experiment: Cytotoxicity against mouse P388 cells; assay type: functional, cell-based
Outline: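 P-388 leukemia line (ATCC CCL 46). The value is the sample concentration, in ng/ml, that reduces cell growth by 50%.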

[10] = tested on: Bacillus subtilis; experiment: Antimicrobial activity against Bacillus subtilis assessed per disk; assay type: functional
[11] = tested on: Human alphaherpesvirus 1; experiment: Antiviral activity against Herpes simplex virus (type 1 / strain F) ATCC VR 733 in african green monkey BSC1 cells assessed as excess radius from disk edge at 20 ug/disk; assay type: functional, organism-based; settings: BSC-1
Outline: (§3)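 Disc assay of herpes simplex type I (strain F, ATCC VR 733) on a BSC cell line (ATCC CCL 26). The antiviral zone is scored as excess radius from the disc edge: 2+ = 2-4 mm, 3+ = 4-6 mm, ww = zone over the whole well.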

[12] = tested on: Candida albicans; experiment: Antimicrobial activity against Candida albicans assessed per disk; assay type: functional
[13] = tested on: Human alphaherpesvirus 1; experiment: Antiviral activity against Herpes simplex virus (type 1 / strain F) ATCC VR 733 in african green monkey BSC1 cells assessed as excess radius from disk edge at 0.5 ug/disk; assay type: functional, BSC-1; settings: Human alphaherpesvirus 1, Strain F ATCC VR 733; read-out: IZ; outline: as §3
[14] = tested on: Poliovirus 1; experiment: Antiviral activity against Polio virus 1 Pfizer vaccine in african green monkey BSC1 cells assessed as excess radius from disk edge at 0.5 ug/disk; assay type: functional, BSC-1; settings: Enterovirus C; read-out: IZ; outline: as §1
[15] = tested on: Human alphaherpesvirus 1; experiment: Antiviral activity against Herpes simplex virus (type 1 / strain F) ATCC VR 733 in african green monkey BSC1 cells assessed as excess radius from disk edge at 0.4 ug/disk; assay type: functional, organism-based; settings: BSC-1; outline: as §3
[16] = tested on: Poliovirus 1; experiment: Antiviral activity against Polio virus 1 Pfizer vaccine in african green monkey BSC1 cells assessed as excess radius from disk edge at 0.4 ug/disk; assay type: functional, organism-based; settings: BSC-1; outline: as §1
[17] = Cytotoxicity against african green monkey BSC1 cells at 0.5 ug/disk; assay type: cell-based; settings: chlorocebus aethiops, bsc-1; outline: as §2
[18] = Cytotoxicity against african green monkey BSC1 cells at 0.4 ug/disk; assay type: cell-based; settings: chlorocebus aethiops, bsc-1; outline: as §2
[19] = Cytotoxicity against african green monkey BSC1 cells at 2 ug/disk; assay type: cell-based; settings: chlorocebus aethiops, bsc-1; outline: as §2
[20] = Cytotoxicity against african green monkey BSC1 cells at 40 ug/disk; assay type: cell-based; settings: chlorocebus aethiops, bsc-1; outline: as §2
[21] = Cytotoxicity against african green monkey BSC1 cells at 10 ug/disk; assay type: cell-based; settings: chlorocebus aethiops, bsc-1; outline: as §2
[22] = tested on: Human alphaherpesvirus 1; experiment: Antiviral activity against Herpes simplex virus (type 1 / strain F) ATCC VR 733 in african green monkey BSC1 cells assessed as excess radius from disk edge at 40 ug/disk; assay type: functional, BSC-1; settings: Human alphaherpesvirus 1, Strain F ATCC VR 733; read-out: IZ; outline: as §3
[23] = tested on: Human alphaherpesvirus 1; experiment: Antiviral activity against Herpes simplex virus (type 1 / strain F) ATCC VR 733 in african green monkey BSC1 cells assessed as excess radius from disk edge at 10 ug/disk; assay type: functional, organism-based; settings: BSC-1; outline: as §3
[24] = Cytotoxicity against african green monkey BSC1 cells at 5 ug/disk; assay type: cell-based; settings: chlorocebus aethiops, bsc-1; outline: as §2
[25] = tested on: Human alphaherpesvirus 1; experiment: Antiviral activity against Herpes simplex virus (type 1 / strain F) ATCC VR 733 in african green monkey BSC1 cells assessed as excess radius from disk edge at 5 ug/disk; assay type: functional, BSC-1; settings: Human alphaherpesvirus 1, Strain F ATCC VR 733; read-out: IZ; outline: as §3
[26] = tested on: Human alphaherpesvirus 1; experiment: Antiviral activity against Herpes simplex virus (type 1 / strain F) ATCC VR 733 in african green monkey BSC1 cells assessed as excess radius from disk edge at 1 ug/disk; assay type: functional, organism-based; settings: BSC-1; outline: as §3
[27] = Cytotoxicity against african green monkey BSC1 cells at 1 ug/disk; assay type: cell-based; settings: chlorocebus aethiops, bsc-1; outline: as §2
[28] = tested on: Amorphotheca resinae; experiment: Antimicrobial activity against Cladosporium resinae at 100 units; assay type: functional, organism-based
[29] = tested on: Trichophyton mentagrophytes; experiment: Antimicrobial activity against Trichophyton mentagrophytes at 100 units; assay type: functional, organism-based
[30] = tested on: Human alphaherpesvirus 1; experiment: Antiviral activity against Herpes simplex virus (type 1 / strain F) ATCC VR 733 in african green monkey BSC1 cells assessed as excess radius from disk edge at 2 ug/disk; assay type: functional, BSC-1; settings: Human alphaherpesvirus 1, Strain F ATCC VR 733; read-out: IZ; outline: as §3

O=C(N[C@H](CO)[C@H](O)c1ccc([N+](=O)[O-])cc1)C(Cl)Cl [CHLORAMPHENICOL]
zone of inhibition at 30 µg/disc [1]: 8 mm | zone of inhibition at 30 µg/disc [2]: 12 mm

CC1NC(C(=O)O)Cc2c1[nH]c1ccccc21 (stereo not drawn)
MIC [3]: >60 µg | MIC [4]: >60 µg | inhibition zone (IZ) [5]: inactive | MIC [6]: >60 µg | inhibition zone (IZ) [7]: Not Active | MIC [8]: >60 µg | IC50 [9]: > 125 µg/mL | MIC [10]: >60 µg | inhibition zone (IZ) [11]: inactive | MIC [12]: >60 µg

C=Cc1nccc2c1[nH]c1c(O)cccc12
MIC [3]: >60 µg | MIC [4]: >60 µg | zone of inhibition at 0.5 µg/disc [13]: 1 mm | zone of inhibition at 0.5 µg/disc [14]: 1 mm | inhibition zone (IZ) [15]: inactive | MIC [6]: 0.45 µg | MIC [8]: 3.7 µg | inhibition zone (IZ) [16]: inactive | MIC [10]: 7.5 µg | inhibition zone (IZ) [17]: 2 mm | inhibition zone (IZ) [18]: Not Active | MIC [12]: 15 µg | inhibition zone (IZ) [19]: Active

CCc1nccc2c1[nH]c1c(O)cccc12
MIC [3]: 30 µg | MIC [4]: >60 µg | inhibition zone (IZ) [5]: inactive | MIC [6]: 30 µg | inhibition zone (IZ) [7]: Not Active | MIC [8]: >60 µg | IC50 [9]: > 12.5 µg/mL | MIC [10]: 30 µg | inhibition zone (IZ) [11]: inactive | MIC [12]: 30 µg

c1ccc2c(c1)[nH]c1cnccc12 [NORHARMANE]
MIC [3]: 3.7 µg | MIC [4]: >60 µg | inhibition zone (IZ) [5]: inactive | MIC [6]: 0.9 µg | inhibition zone (IZ) [7]: Not Active | MIC [8]: 15 µg | IC50 [9]: 25 µg/mL (≈ 149 µM) | MIC [10]: 7.5 µg | inhibition zone (IZ) [11]: inactive | MIC [12]: 1.9 µg

COC(=O)C1Cc2c([nH]c3ccccc23)C(C)N1 (stereo not drawn)
MIC [3]: >60 µg | MIC [4]: >60 µg | inhibition zone (IZ) [5]: inactive | MIC [6]: >60 µg | inhibition zone (IZ) [7]: Not Active | MIC [8]: >60 µg | IC50 [9]: 120 µg/mL (≈ 491 µM) | MIC [10]: >60 µg | inhibition zone (IZ) [11]: inactive | MIC [12]: 7.5 µg

CC(C)c1nccc2c1[nH]c1ccccc12
MIC [3]: >120 µg | MIC [4]: >60 µg | MIC [6]: 0.45 µg | inhibition zone (IZ) [7]: Not Active | MIC [8]: 15 µg | IC50 [9]: 13 µg/mL (≈ 61.8 µM) | MIC [10]: 7.5 µg | inhibition zone (IZ) [11]: inactive | MIC [12]: 1.9 µg

CCc1ncc(S(C)(=O)=O)c2c1[nH]c1ccccc12
MIC [3]: >60 µg | MIC [4]: >60 µg | MIC [6]: 30 µg | inhibition zone (IZ) [7]: Not Active | MIC [8]: >60 µg | IC50 [9]: > 12.5 µg/mL | MIC [10]: 30 µg | inhibition zone (IZ) [11]: inactive | MIC [12]: >60 µg

C=Cc1nccc2c1[nH]c1ccccc12
MIC [3]: 30 µg | MIC [4]: >60 µg | zone of inhibition at 0.5 µg/disc [13]: 1 mm | inhibition zone (IZ) [15]: inactive | MIC [6]: 0.1 µg | MIC [8]: 0.9 µg | IC50 [9]: 0.1 µg/mL (≈ 0.515 µM) | MIC [10]: 1.9 µg | inhibition zone (IZ) [17]: 2 mm | inhibition zone (IZ) [18]: Not Active | MIC [12]: 1.9 µg | inhibition zone (IZ) [19]: Active

Cc1nccc2c1[nH]c1ccccc12 [HARMAN]
MIC [3]: 60 µg | MIC [4]: >60 µg | inhibition zone (IZ) [5]: inactive | MIC [6]: 3.7 µg | inhibition zone (IZ) [7]: Not Active | MIC [8]: 15 µg | IC50 [9]: 25 µg/mL (≈ 137 µM) | MIC [10]: 7.5 µg | inhibition zone (IZ) [11]: inactive | MIC [12]: 1.9 µg

CCCc1nccc2c1[nH]c1ccccc12
MIC [3]: >120 µg | MIC [4]: >60 µg | MIC [6]: 15 µg | inhibition zone (IZ) [7]: Not Active | MIC [8]: >120 µg | IC50 [9]: 25 µg/mL (≈ 119 µM) | MIC [10]: >120 µg | inhibition zone (IZ) [11]: inactive | MIC [12]: >120 µg

CCCCCCc1nccc2c1[nH]c1ccccc12
MIC [3]: >60 µg | MIC [4]: >60 µg | inhibition zone (IZ) [20]: 1 mm | inhibition zone (IZ) [21]: 1 mm | zone of inhibition at 40 µg/disc [22]: 1 mm | MIC [6]: 1.9 µg | inhibition zone (IZ) [23]: inactive | MIC [8]: 7.5 µg | IC50 [9]: 9 µg/mL (≈ 35.7 µM) | MIC [10]: >60 µg | MIC [12]: >60 µg

C=Cc1nccc2c1[nH]c1c(OC(C)=O)cccc12
MIC [3]: >60 µg | MIC [4]: >60 µg | inhibition zone (IZ) [24]: 2 mm | zone of inhibition at 5 µg/disc [25]: 1 mm | inhibition zone (IZ) [26]: inactive | MIC [6]: 0.9 µg | Activity [7]: Active | inhibition zone (IZ) [27]: Not Active | MIC [8]: >60 µg | IC50 [9]: 0.65 µg/mL (≈ 2.58 µM) | MIC [10]: 7.5 µg | MIC [12]: 15 µg | inhibition zone (IZ) [19]: Active

CCc1nccc2c1[nH]c1ccccc12
MIC [3]: >120 µg | MIC [4]: >60 µg | inhibition zone (IZ) [5]: inactive | MIC [6]: 1.9 µg | inhibition zone (IZ) [7]: Not Active | MIC [8]: 30 µg | IC50 [9]: 25 µg/mL (≈ 127 µM) | MIC [10]: 7.5 µg | inhibition zone (IZ) [11]: inactive | MIC [12]: 1.9 µg

NYSTATIN
inhibition zone (IZ) [28]: 12 mm | inhibition zone (IZ) [29]: 4 mm

C=Cc1nccc2c1[nH]c1c(OC)cccc12
MIC [3]: >60 µg | MIC [4]: >60 µg | zone of inhibition at 0.5 µg/disc [13]: 1 mm | inhibition zone (IZ) [15]: inactive | MIC [6]: 0.45 µg | MIC [8]: 15 µg | IC50 [9]: 0.1 µg/mL (≈ 0.446 µM) | MIC [10]: 7.5 µg | inhibition zone (IZ) [17]: 1 mm | zone of inhibition at 2 µg/disc [30]: 1 mm | inhibition zone (IZ) [18]: Not Active | MIC [12]: 7.5 µg | inhibition zone (IZ) [19]: 2 mm

CCc1nccc2c1[nH]c1c(OC)cccc12
MIC [3]: >60 µg | MIC [4]: >60 µg | inhibition zone (IZ) [5]: inactive | MIC [6]: 7.5 µg | inhibition zone (IZ) [7]: Not Active | MIC [8]: >60 µg | IC50 [9]: > 12.5 µg/mL | MIC [10]: >60 µg | inhibition zone (IZ) [11]: inactive | MIC [12]: 7.5 µg
